Assay results from different studies.
Compare with care: the assays were run in different laboratories.
PIK3CA I800L: Phosphatidylinositol 4,5-bisphosphate 3-kinase catalytic subunit alpha isoform (PIK3CA, Homo sapiens, UniProt P42336, I800L)
PIK3CA: Phosphatidylinositol 4,5-bisphosphate 3-kinase catalytic subunit alpha isoform (PIK3CA, Homo sapiens, UniProt P42336)
PIK3CA E542K: Phosphatidylinositol 4,5-bisphosphate 3-kinase catalytic subunit alpha isoform (PIK3CA, Homo sapiens, UniProt P42336, E542K)
PIK3CA E545A: Phosphatidylinositol 4,5-bisphosphate 3-kinase catalytic subunit alpha isoform (PIK3CA, Homo sapiens, UniProt P42336, E545A)
PIK3CA Q546K: Phosphatidylinositol 4,5-bisphosphate 3-kinase catalytic subunit alpha isoform (PIK3CA, Homo sapiens, UniProt P42336, Q546K)
PIK3CA H1047L: Phosphatidylinositol 4,5-bisphosphate 3-kinase catalytic subunit alpha isoform (PIK3CA, Homo sapiens, UniProt P42336, H1047L)

With `CNC(=O)[C@@H]1CC[C@@H](n2c(-c3ccc4cnccc4c3)nc3ccc(C(=O)NCc4cccc(C(N)=O)c4)cc32)C1` the remaining binding was 84% (Phosphatidylinositol 4,5-bisphosphate 3-kinase catalytic subunit alpha isoform (PIK3CA, Homo sapiens, UniProt P42336, E545K); binding; competition with immobilised ligand; 1 µM).
With `NS(=O)(=O)c1cc(NC(=O)C2(c3ccccc3Cl)CC2)ccc1Oc1cccc(Cl)c1` the remaining binding was 100% (PIK3CA I800L; cell-free assay; competition with immobilised ligand; 1 µM).
For `CN(C)c1nccc(-c2cnc3ncccn23)n1`, the remaining binding was 71% (PIK3CA; binding; 1 µM).
The remaining binding of `C[C@@H]1CN(c2cc(-c3n[nH]c4ccc(OC5(C)CC5)cc34)ncn2)C[C@H](C)O1` is reported as 72% (Phosphatidylinositol 4,5-bisphosphate 3-kinase catalytic subunit alpha isoform (PIK3CA, Homo sapiens, UniProt P42336, C420R); cell-free assay; competition with immobilised ligand; 0.1 µM).
The remaining binding of `O=C(NCCCN1CCOCC1)c1ccc(Nc2ncc(Cl)c(-c3ccc(Cl)s3)n2)cc1` is reported as 100% (PIK3CA E542K; binding; competition with immobilised ligand; 1 µM).
For `CN(C)c1ncc(F)c(-c2cnn3ncccc23)n1`, the remaining binding was 77% (PIK3CA; binding; 1 µM).
With `c1cncc(-c2cccc(Nc3nccc(NC4CCCCC4)n3)c2)c1` the remaining binding was 80% (PIK3CA E545A; binding; competition with immobilised ligand; 10 µM).
For `O=c1nc(-c2ccccn2)sc2ccccc12`, the remaining binding was 92% (PIK3CA E545A; cell-free assay; competition with immobilised ligand; 1 µM).
With `C[C@H]1CCN(c2nccc(-c3cnn4ncccc34)n2)C1` the remaining binding was 85% (PIK3CA Q546K; binding; 1 µM).
For `O=C(c1ccc(Nc2nccc(-c3cc4ccccc4s3)n2)cc1)N1CCC(N2CCCC2)CC1`, the remaining binding was 100% (PIK3CA H1047L; binding; competition with immobilised ligand; 1 µM).
With `CN1CCN(c2ccc(Nc3nccc(-c4cccc([N+](=O)[O-])c4)n3)cc2C(F)(F)F)CC1` the remaining binding was 4.8% (PIK3CA H1047L; binding; 10 µM).
`O=C(Nc1c[nH]nc1C(=O)NC1CCNCC1)c1cc(F)cc(F)c1` has a remaining binding of 87% (PIK3CA H1047L; binding; competition with immobilised ligand; 1 µM).
For `O=C(O)[C@@H]1[C@@H](Cn2nnc3ccccc3c2=O)CC[C@H]1C(=O)c1ccc(OCCC2CCOCC2)cc1`, the remaining binding was 100% (PIK3CA; cell-free assay; competition with immobilised ligand; 1 µM).
For `CCN1CCN(Cc2ccc(C(=O)Nc3ccc(C)c(Oc4ccc5c(c4)CC(=O)N5)c3)cc2C(F)(F)F)CC1`, the remaining binding was 100% (PIK3CA H1047L; binding; competition with immobilised ligand; 1 µM).
With `Cc1cnn2ncc(-c3ccnc(N(C)C)n3)c2c1` the remaining binding was 79% (PIK3CA E542K; binding; 1 µM).
For `COc1cnc(Nc2cccc(S(N)(=O)=O)c2)nc1N1CCN(c2ccccc2)CC1`, the remaining binding was 100% (PIK3CA E545A; binding; competition with immobilised ligand; 1 µM).
The remaining binding of `c1cnn2ncc(-c3ccnc(N4CCC45COC5)n3)c2c1` is reported as 68% (PIK3CA I800L; binding; 1 µM).
With `Cc1c(C(=O)O)cc(-c2ccc(C3CCNCC3)cc2)c2ccc(-c3ccc(C(F)(F)F)cc3)cc12` the remaining binding was 100% (Phosphatidylinositol 4,5-bisphosphate 3-kinase catalytic subunit alpha isoform (PIK3CA, Homo sapiens, UniProt P42336, M1043I); cell-free assay; competition with immobilised ligand; 1 µM).
With `N[C@@H]1CCN(c2nccc(-c3cnn4ncccc34)n2)C1` the remaining binding was 80% (PIK3CA E542K; binding; 1 µM).
`O=C(NCc1ncc(C(F)(F)F)cc1Cl)c1ccc2c(c1)C1(CCS(=O)(=O)CC1)[C@@H](C1CC1)N2S(=O)(=O)c1ccc(F)cc1` gave a remaining binding of 72% (PIK3CA Q546K; cell-free assay; competition with immobilised ligand; 1 µM).
